From PubChem
CHT inh = inhibitors of human choline transporter CHT; B-score at 10 µM; CHT-expressing cells, membrane potential dye, choline response; hits give low values; AID 488975, 2010; hit rate 0.86% among 310,000; High affinity choline transporter 1 (Homo sapiens), Q9GZV3;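 active = B-score over 3 SD under the library average, and starting fluorescence ratio not unusually high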;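 note: choline stimulus applied at its EC90 after an EC20 pre-addition; B-score computed on integrated fluorescence ratio after choline addition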
Target sequence (Q9GZV3 whole entry, looked up): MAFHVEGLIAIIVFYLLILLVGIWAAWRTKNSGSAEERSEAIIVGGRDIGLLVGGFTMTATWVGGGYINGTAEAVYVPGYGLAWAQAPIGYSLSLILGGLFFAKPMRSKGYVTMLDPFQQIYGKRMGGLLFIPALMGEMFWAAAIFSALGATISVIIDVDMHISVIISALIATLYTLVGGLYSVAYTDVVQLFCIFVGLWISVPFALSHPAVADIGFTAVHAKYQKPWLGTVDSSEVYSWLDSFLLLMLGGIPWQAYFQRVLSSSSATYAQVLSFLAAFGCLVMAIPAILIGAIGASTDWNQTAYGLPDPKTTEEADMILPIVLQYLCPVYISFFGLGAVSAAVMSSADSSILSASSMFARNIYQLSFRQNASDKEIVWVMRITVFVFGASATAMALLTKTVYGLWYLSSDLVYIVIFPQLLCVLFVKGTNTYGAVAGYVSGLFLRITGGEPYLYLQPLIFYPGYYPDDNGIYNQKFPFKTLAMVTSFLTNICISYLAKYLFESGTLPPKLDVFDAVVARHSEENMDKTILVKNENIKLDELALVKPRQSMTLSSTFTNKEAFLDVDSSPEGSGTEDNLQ
CHT allo act = CHT positive allosteric modulators, primary screen, cell-based, membrane potential dye, choline EC20. High affinity choline transporter 1 (Homo sapiens), Q9GZV3. hit rate 0.49% among 310,000. CHT-expressing cells; hits give high values; LV-AA mutant CHT in HEK293 cells. B-score at 10 µM;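 active = initial fluorescence not abnormally high and integrated response B-score, plate-corrected, over 3 SD above library mean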
T cell modulator = modulators of CD8 T cell-vesicle binding, primary screen, mouse 2C CD8+ T cells, flow cytometry. 2C CD8+ T cell-vesicle binding; hits give low values. response (vesicle binding), % at 7 µM. hit rate 0.068% among 330,000. AID 2052, 2009;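 active = response, share of CD8 T cells binding vesicles, and their 90th percentile fluorescence all below set limits, cut at about 80% in these data, passing the limit was not always enough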;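 note: values below 100% mean blocked vesicle binding to the CD8+ T cells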
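Read-out – percent CD8+ FL2 mean versus row control · System – murine 2C transgenic CD8+ T lymphocytes · Times – 1.5 h cell–vesicle binding at 37 °C, then 20 min icy labelling · Control set – naked vesicles low, QL9 vesicles with vehicle high · Detection – cytometric PE anti-B7-1 and Alexa647 anti-CD8 signals after 1% paraformaldehyde fixation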
VLA-4 inh = inhibition in human VLA-4 binding assay, primary screen, VLA-4 allosteric modulator project, MLPCN library, flow cytometry, VLA-4 expressing cells. Integrin alpha-4 (Homo sapiens), P13612. ligand binding flow cytometry. inhibition, % (about 7 µM as worked out from the volumes in the protocol). hit rate 0.2% among 330,000; in the data active = inhibition above about 50%
VLA-4 allo CP = retest of VLA-4 allosteric modulators, confirmation, cell-based, cherry-picked plates, U937, HUTS-21 LIBS antibody; AID 2813, 2010; shares compounds with VLA-4 inh; hit rate 2% among 1,300; inhibition, % at 6.7 µM; U937 cells, HUTS-21 LIBS mAb binding, flow cytometry; LDV ligand present at threefold Kd; in the data active = inhibition above about 40%
A number is an active result; i = inactive; nt = no result shown. Hits are enriched below; roughly 1.5% of the tested compounds scored in any of these assays.

SMILES	CHT inh	CHT allo act	T cell modulator	VLA-4 inh	others
CN1CCN(CCC(=O)OC2CC3CCC(C2)N3C)CC1 (stereo unspecified)	i	i	i	i
CC(=O)NC(Cc1ccc(N(CCCl)CCCl)cc1)C(=O)NC(C(=O)O)C(C)C (stereo unspecified)	i	i	i	i
Nc1ccccc1-[n+]1c(-c2ccccc2)cc(-c2ccccc2)cc1-c1ccccc1	i	i	i	i
COC(=O)C1=C(c2cccc(C#N)c2)C[C@@H]2CC[C@H]1N2C(=O)NC1CCCCC1	nt	nt	i	i
COc1cc(CCN)ccc1O	i	i	i	i
CC(=O)Nc1ccccc1C(=O)OCc1cccc(F)c1	i	i	i	56
C=C(C=O)C[C@@H]1C[C@H](O)C2OC3C[C@]4(C)OC5/C=C\CC6OC7C(CC=CCC6OC5CCCC4OC3CC2O1)OC1CC2OC3CC(=O)OC3C[C@@H](C)C[C@@]2(C)OC1C[C@@H]7C (stereo partly specified)	nt	nt	i	60	VLA-4 allo CP=67
CCCCn1c(=O)c(C(=O)NCc2ccncc2)c(O)c2ccccc21	i	i	78	i
COc1cc(C(=O)OC2C[C@H]3CC[C@@H](C2)N3C)ccc1O (stereo partly specified)	i	i	i	i	VLA-4 allo CP=i
CC(=O)Nc1ccccc1C(=O)OCC(=O)c1ccc2ccccc2c1	i	i	i	i
Cc1ccccc1-[n+]1c(-c2ccccc2)cc(-c2ccccc2)cc1-c1ccccc1	i	7.5	nt	nt
O=C1Nc2cc(C(=O)N3CCC4(CC3)OCCO4)ccc2NC1CSCc1cccc(F)c1 (stereo unspecified)	i	i	i	i
COc1cccc(-c2sc3ccccc3c2-c2ccc(OCCN3CCOCC3)cc2)c1	nt	nt	i	i	VLA-4 allo CP=i
COC(=O)C1=C(c2ccc(F)cc2F)C[C@@H]2CC[C@H]1N2C(=O)N1CCC(C)CC1	nt	nt	i	i
Cc1ccc(-c2cc(-c3ccc(C)cc3)[n+](-c3ccc(C(=O)O)cc3)c(-c3ccc(C)cc3)c2)cc1	i	i	i	i
C[C@]12CCC(=O)C[C@H]1CC[C@@H]1[C@@H]2CC[C@]2(C)[C@@H](O)CC[C@@H]12	-5.3	i	i	i
CC(C)N1OC2CC1c1nc3ccccc3n1C2 (stereo unspecified)	i	i	i	i
COc1cc(C(=S)N2CCOCC2)cc(OC)c1OC(=O)Cc1ccccc1	-5.1	i	i	i
NC(=O)Cn1cc(C(=O)c2ccccc2)c2ccccc21	i	i	i	i	VLA-4 allo CP=i
Cc1cc(C)n(CCOC(=O)C2C(C=C(Cl)Cl)C2(C)C)n1 (stereo unspecified)	i	i	i	i
O=C(OC1CC2CCC(N2)C1C(=O)O)c1ccccc1 (stereo unspecified)	nt	nt	i	i	VLA-4 allo CP=i
COC(=O)C1=C(c2ccc(-c3ccccc3)c(F)c2)C[C@@H]2CC[C@H]1N2C(=O)N1CCc2cc(OC)c(OC)cc2C1	nt	nt	i	i
COc1cc(C(=O)OC2C[C@H]3CC[C@@H](C2)N3)ccc1O (stereo partly specified)	i	i	i	i	VLA-4 allo CP=i
COC(=O)C1=C(c2ccccc2)C[C@@H]2CC[C@H]1N2C(=O)N1CCOCC1	i	i	i	i
Cc1ccc(C[n+]2c(-c3ccc(C)cc3)cc(-c3ccc(C)cc3)cc2-c2ccc(C)cc2)cc1	i	8.7	i	i
COC(=O)C1=C(c2ccc(F)cc2OCc2ccccc2)C[C@@H]2CC[C@H]1N2C(=O)NCc1ccc([N+](=O)[O-])cc1	nt	nt	i	i
O=C(c1cccc([N+](=O)[O-])c1)C12CN3CN(CN(C3)C1)C2	i	i	i	i
CN1C2CCC1CC(OC(=O)c1cc(Cl)cc(Cl)c1)C2 (stereo unspecified)	i	i	i	93	VLA-4 allo CP=i
Brc1ccc(-[n+]2c(-c3ccccc3)cc(-c3ccccc3)cc2-c2ccccc2)cc1	i	12	i	i
CCOC(=O)CC(NC(=O)C(Cc1ccc(N(CCCl)CCCl)cc1)NC(C)=O)C(=O)OCC (stereo unspecified)	i	i	33	i
